Experiments:
[1] = target: T1, Serine/threonine-protein kinase B-raf (Homo sapiens, UniProt P15056, V600E); assay: Inhibition of human B-Raf V600E mutant after 3 hrs
Summary of the method: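 Radiometric assay using 20 nM B-Raf V600E. It measures phosphorylation of a biotinylated surrogate peptide by ³³P-ATP in 50 mM HEPES pH 7.5 with 10 mM DTT and 50 mM MnCl₂ at 30 °C for 3 h. The reaction is stopped with 100 mM EDTA, captured 2 h on a streptavidin FlashPlate and scintillation-counted.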

[2] = target: T1, Serine/threonine-protein kinase B-raf; assay: Inhibition of B-Raf V600E mutant-mediated ERK phosphorylation in human A375 cells after 3 hrs by immunoblotting method; format: cell-based, A-375; details: in the assay text read “whole cell ELISA” for “immunoblotting method”
Summary of the method: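 A375 (B-Raf V600E) cells are seeded overnight, then exposed to inhibitors for 3 h at 37 °C. Cells are fixed, permeabilized and blocked overnight. They are probed 1 h with anti-phospho-ERK antibody, then with HRP-linked reagent. The TMB substrate is read as optical density at 650 nm.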

[3] = target: Fibroblast growth factor receptor 1 (Homo sapiens, UniProt P11362); assay: Inhibition of FGFR1
Fibroblast growth factor receptor 1, sequence (P11362 whole entry): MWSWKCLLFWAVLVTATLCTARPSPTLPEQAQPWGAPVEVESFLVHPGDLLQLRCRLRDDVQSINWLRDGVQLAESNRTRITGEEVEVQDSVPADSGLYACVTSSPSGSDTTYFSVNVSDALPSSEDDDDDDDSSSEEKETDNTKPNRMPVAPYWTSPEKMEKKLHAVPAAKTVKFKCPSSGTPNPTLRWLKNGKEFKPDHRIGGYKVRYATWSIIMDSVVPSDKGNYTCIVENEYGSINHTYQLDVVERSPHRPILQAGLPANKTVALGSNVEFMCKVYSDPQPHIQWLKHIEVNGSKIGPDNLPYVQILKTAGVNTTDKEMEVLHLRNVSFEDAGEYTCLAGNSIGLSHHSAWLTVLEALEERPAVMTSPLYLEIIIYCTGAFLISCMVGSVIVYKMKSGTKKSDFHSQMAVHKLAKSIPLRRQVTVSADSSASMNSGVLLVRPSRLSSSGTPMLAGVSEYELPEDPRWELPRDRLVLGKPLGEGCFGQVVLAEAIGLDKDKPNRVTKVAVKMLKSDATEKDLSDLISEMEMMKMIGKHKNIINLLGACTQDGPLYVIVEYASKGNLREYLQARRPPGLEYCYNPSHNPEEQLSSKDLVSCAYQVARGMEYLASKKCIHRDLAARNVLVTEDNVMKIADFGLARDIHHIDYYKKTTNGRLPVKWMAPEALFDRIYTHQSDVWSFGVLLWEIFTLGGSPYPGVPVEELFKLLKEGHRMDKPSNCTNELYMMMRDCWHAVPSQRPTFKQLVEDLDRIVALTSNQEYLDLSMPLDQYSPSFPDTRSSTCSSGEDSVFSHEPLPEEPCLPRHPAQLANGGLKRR

[4] = target: T2, Receptor-type tyrosine-protein kinase FLT3 (Homo sapiens, UniProt P36888); assay: Inhibition of FLT3
T2 sequence (P36888 whole entry): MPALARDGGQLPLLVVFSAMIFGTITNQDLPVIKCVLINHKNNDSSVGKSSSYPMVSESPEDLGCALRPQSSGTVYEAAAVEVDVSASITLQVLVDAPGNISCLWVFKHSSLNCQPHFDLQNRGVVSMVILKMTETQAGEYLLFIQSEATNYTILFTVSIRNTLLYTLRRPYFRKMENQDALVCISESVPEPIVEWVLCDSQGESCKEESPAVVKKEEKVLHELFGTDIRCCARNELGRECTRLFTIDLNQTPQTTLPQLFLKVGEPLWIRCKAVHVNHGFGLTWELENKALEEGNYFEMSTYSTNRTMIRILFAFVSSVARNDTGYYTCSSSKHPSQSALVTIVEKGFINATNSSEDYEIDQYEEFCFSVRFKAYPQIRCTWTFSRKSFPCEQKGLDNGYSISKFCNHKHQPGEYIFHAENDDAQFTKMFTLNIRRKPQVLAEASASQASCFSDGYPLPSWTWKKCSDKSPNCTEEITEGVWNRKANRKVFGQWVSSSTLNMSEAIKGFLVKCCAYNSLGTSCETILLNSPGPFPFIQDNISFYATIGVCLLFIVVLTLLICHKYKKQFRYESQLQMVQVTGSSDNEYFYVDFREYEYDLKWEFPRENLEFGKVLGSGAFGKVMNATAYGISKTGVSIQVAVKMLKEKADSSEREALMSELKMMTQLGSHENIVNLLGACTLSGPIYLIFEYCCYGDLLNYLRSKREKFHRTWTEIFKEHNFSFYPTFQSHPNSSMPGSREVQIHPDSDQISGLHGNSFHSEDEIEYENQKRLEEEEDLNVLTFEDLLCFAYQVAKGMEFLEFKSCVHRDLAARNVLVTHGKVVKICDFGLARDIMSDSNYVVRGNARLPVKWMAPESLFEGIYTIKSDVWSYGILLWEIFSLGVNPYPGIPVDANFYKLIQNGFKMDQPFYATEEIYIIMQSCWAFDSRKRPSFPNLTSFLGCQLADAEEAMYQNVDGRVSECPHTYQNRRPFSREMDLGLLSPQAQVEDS

[5] = target: Vascular endothelial growth factor receptor 2 (Homo sapiens, UniProt P35968); assay: Inhibition of KDR
Vascular endothelial growth factor receptor 2, sequence (P35968 whole entry): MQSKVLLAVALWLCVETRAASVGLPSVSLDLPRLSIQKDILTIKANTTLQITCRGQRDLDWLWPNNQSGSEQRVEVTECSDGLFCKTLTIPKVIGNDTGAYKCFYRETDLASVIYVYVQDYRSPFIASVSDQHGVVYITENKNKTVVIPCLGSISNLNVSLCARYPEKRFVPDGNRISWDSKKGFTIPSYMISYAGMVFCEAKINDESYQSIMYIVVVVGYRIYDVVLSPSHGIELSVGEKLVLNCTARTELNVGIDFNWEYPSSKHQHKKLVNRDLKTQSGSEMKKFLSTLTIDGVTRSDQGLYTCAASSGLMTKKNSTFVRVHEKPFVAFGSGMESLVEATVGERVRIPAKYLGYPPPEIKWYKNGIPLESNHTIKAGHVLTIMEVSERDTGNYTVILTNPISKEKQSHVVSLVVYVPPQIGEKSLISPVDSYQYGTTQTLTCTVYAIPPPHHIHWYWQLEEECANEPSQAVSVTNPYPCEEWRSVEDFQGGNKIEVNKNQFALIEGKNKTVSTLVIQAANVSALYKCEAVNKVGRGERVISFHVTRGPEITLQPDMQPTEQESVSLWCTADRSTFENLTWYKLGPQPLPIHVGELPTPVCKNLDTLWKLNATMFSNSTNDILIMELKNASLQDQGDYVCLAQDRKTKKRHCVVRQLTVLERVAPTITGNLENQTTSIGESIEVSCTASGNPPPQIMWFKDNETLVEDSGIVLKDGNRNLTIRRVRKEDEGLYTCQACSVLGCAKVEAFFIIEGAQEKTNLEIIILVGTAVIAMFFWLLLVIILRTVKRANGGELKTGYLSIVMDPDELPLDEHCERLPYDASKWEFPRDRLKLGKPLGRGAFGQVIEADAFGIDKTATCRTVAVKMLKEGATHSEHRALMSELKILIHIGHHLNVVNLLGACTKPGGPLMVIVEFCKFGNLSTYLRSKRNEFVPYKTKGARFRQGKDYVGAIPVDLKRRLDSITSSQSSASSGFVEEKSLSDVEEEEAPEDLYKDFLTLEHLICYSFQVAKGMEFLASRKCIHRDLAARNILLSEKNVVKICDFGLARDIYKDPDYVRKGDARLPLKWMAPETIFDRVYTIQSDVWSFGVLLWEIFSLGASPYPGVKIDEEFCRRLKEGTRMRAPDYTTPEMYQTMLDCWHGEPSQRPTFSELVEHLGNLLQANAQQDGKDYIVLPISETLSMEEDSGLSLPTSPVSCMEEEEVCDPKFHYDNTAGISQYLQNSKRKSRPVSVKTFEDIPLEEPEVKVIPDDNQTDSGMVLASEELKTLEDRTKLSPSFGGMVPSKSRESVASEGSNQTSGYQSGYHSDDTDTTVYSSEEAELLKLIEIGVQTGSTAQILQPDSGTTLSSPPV

[6] = target: RAC-beta serine/threonine-protein kinase (Homo sapiens, UniProt P31751); assay: Inhibition of AKT2
RAC-beta serine/threonine-protein kinase, sequence (P31751 whole entry): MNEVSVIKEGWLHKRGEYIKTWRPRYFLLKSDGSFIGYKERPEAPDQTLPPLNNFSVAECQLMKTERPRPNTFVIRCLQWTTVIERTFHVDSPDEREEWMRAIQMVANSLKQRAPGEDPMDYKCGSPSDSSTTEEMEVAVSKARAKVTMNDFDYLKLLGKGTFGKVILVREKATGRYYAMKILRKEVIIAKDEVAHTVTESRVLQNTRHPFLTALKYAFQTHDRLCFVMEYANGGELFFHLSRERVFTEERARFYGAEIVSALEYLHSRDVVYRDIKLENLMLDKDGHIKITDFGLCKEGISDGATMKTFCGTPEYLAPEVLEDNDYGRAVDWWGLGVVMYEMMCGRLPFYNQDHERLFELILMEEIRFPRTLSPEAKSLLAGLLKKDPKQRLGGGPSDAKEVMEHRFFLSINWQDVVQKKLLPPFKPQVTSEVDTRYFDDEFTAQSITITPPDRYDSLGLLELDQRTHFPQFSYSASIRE

[7] = target: Mast/stem cell growth factor receptor Kit (Homo sapiens, UniProt P10721); assay: Inhibition of KIT2
Mast/stem cell growth factor receptor Kit, sequence (P10721 whole entry): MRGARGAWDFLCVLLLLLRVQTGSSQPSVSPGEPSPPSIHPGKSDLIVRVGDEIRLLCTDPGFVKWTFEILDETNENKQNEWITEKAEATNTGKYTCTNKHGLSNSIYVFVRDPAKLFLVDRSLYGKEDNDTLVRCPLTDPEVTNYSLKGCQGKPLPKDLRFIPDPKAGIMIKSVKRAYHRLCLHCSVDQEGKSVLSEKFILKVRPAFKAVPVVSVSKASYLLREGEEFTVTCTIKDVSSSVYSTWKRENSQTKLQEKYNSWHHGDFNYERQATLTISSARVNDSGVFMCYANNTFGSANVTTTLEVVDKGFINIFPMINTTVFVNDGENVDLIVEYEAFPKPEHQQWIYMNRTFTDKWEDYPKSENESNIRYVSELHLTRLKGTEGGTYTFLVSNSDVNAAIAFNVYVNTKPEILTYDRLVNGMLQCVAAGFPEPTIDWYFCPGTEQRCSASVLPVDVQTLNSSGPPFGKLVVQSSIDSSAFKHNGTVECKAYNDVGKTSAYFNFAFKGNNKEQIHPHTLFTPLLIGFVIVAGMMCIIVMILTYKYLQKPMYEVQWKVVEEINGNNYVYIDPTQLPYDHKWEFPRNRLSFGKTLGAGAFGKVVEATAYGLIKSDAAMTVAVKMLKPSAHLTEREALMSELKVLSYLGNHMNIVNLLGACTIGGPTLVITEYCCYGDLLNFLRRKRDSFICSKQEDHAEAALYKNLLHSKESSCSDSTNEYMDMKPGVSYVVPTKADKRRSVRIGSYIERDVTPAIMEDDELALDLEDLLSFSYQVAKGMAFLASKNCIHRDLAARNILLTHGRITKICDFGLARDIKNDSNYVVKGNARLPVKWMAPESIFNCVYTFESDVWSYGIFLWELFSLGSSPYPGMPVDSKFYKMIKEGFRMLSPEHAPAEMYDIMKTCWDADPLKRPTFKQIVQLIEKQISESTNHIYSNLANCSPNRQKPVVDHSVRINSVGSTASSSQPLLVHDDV

[8] = target: Macrophage colony-stimulating factor 1 receptor (Homo sapiens, UniProt P07333); assay: Inhibition of CSF1R
Macrophage colony-stimulating factor 1 receptor, sequence (P07333 whole entry): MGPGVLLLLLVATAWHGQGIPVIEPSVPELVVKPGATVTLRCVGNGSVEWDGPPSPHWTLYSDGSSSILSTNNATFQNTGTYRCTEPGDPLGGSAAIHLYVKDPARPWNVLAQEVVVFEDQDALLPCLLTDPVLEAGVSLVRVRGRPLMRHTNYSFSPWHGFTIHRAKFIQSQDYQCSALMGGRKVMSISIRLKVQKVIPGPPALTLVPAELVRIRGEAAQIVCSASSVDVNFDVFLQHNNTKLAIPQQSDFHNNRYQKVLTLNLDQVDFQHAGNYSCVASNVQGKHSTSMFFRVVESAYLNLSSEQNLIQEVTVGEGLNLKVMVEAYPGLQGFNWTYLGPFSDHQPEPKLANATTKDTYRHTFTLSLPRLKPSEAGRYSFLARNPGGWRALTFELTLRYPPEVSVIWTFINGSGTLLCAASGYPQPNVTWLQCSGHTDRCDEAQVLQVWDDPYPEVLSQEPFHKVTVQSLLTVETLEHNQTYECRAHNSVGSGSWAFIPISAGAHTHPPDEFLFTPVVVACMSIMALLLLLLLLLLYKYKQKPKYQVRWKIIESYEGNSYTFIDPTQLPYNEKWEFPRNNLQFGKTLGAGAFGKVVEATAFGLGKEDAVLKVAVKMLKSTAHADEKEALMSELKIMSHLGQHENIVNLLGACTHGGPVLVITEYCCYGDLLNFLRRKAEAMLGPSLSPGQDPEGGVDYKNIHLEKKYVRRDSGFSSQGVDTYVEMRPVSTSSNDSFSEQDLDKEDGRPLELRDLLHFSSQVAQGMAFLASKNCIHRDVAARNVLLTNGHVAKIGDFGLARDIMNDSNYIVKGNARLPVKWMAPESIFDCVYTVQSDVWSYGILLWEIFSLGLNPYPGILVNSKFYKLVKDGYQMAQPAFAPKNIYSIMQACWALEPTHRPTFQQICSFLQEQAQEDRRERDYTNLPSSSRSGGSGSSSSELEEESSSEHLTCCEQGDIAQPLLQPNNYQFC

O=C(CC1CC1)N1N=C(c2cccnc2)CC1c1ccccc1O (centres undefined)
IC50 [1]: 83 nM | IC50 [2]: 8000 nM

O=C(c1cccc(Oc2ccccc2)c1)N1N=C(c2cccnc2)CC1c1ccccc1O (centres undefined)
IC50 [1]: 156 nM

O=C(c1ccc(F)cc1C(F)(F)F)N1N=C(c2cccnc2)CC1c1ccccc1O (centres undefined)
IC50 [1]: > 10000 nM

O=C(c1ccc[nH]1)N1N=C(c2cccnc2)CC1c1ccccc1O (centres undefined)
IC50 [3]: > 10000 nM | IC50 [4]: > 10000 nM | IC50 [5]: > 10000 nM | IC50 [6]: > 10000 nM | IC50 [1]: 22.6 nM | IC50 [7]: > 10000 nM | IC50 [8]: > 10000 nM | IC50 [2]: 2000 nM

O=C(c1cc(-c2ccccc2)on1)N1N=C(c2cccnc2)CC1c1ccccc1O (centres undefined)
IC50 [1]: 8 nM | IC50 [2]: 810 nM

COc1ccc(-c2cc(C(=O)N3N=C(c4cccnc4)CC3c3ccccc3O)no2)cc1 (centres undefined)
IC50 [1]: 15.4 nM | IC50 [2]: 460 nM

O=C(c1[nH]nc2c1CCC2)N1N=C(c2cccnc2)CC1c1ccccc1O (centres undefined)
IC50 [1]: 7 nM | IC50 [2]: 350 nM

Cc1nc(-c2cnccn2)sc1C(=O)N1N=C(c2cccnc2)CC1c1ccccc1O (centres undefined)
IC50 [1]: 6.5 nM | IC50 [2]: 710 nM

COc1ccc(-c2ccc(C(=O)N3N=C(c4cccnc4)CC3c3ccccc3O)o2)cc1 (centres undefined)
IC50 [1]: 18 nM | IC50 [2]: 3700 nM

O=C(c1cc2c(s1)CCC2)N1N=C(c2cccnc2)CC1c1ccccc1O (centres undefined)
IC50 [1]: 6.9 nM | IC50 [2]: 920 nM

CCOc1cccc2cc(C(=O)N3N=C(c4cccnc4)CC3c3ccccc3O)oc12 (centres undefined)
IC50 [3]: > 10000 nM | IC50 [4]: > 10000 nM | IC50 [5]: > 10000 nM | IC50 [6]: > 10000 nM | IC50 [1]: 25.7 nM | IC50 [7]: > 10000 nM | IC50 [8]: > 10000 nM | IC50 [2]: 3500 nM

Cc1nc(-c2ccccc2)sc1C(=O)N1N=C(c2cccnc2)CC1c1ccccc1O (centres undefined)
IC50 [1]: 37.9 nM | IC50 [2]: 1300 nM

O=C(c1cc(-c2ccco2)on1)N1N=C(c2cccnc2)CC1c1ccccc1O (centres undefined)
IC50 [1]: 5.6 nM | IC50 [2]: 970 nM

O=C(c1ccc(-c2cccnc2)s1)N1N=C(c2cccnc2)CC1c1ccccc1O (centres undefined)
IC50 [1]: 18.7 nM | IC50 [2]: 180 nM

O=C(c1ccc(Br)o1)N1N=C(c2cccnc2)CC1c1ccccc1O (centres undefined)
IC50 [3]: > 10000 nM | IC50 [4]: > 10000 nM | IC50 [5]: > 10000 nM | IC50 [6]: > 10000 nM | IC50 [1]: 7.9 nM | IC50 [7]: > 10000 nM | IC50 [8]: > 10000 nM | IC50 [2]: 1400 nM

O=C(c1ccc([N+](=O)[O-])o1)N1N=C(c2cccnc2)CC1c1ccccc1O (centres undefined)
IC50 [1]: 130 nM

O=C(c1cc(-c2ccc(Cl)cc2)cs1)N1N=C(c2cccnc2)CC1c1ccccc1O (centres undefined)
IC50 [1]: 216 nM

O=C(c1cc(-c2ccccc2)no1)N1N=C(c2cccnc2)CC1c1ccccc1O (centres undefined)
IC50 [1]: 8 nM | IC50 [2]: 1100 nM

O=C(c1cncc(-c2cccs2)c1)N1N=C(c2cccnc2)CC1c1ccccc1O (centres undefined)
IC50 [1]: 260 nM | IC50 [2]: > 10000 nM

O=C(c1ccc(-c2ccc(Cl)cc2)s1)N1N=C(c2cccnc2)CC1c1ccccc1O (centres undefined)
IC50 [1]: 140 nM

O=C(c1ccc(-c2cccnc2)s1)N1N=C(c2cccnc2)CC1c1ccccc1O (single isomer, unassigned; later eluting)
IC50 [1]: 15 nM | IC50 [2]: 280 nM

O=C(c1cc(-c2cccs2)n[nH]1)N1N=C(c2cccnc2)CC1c1ccccc1O (centres undefined)
IC50 [1]: 10.3 nM | IC50 [2]: 410 nM

O=C(c1cn2c(n1)sc1ccccc12)N1N=C(c2cccnc2)CC1c1ccccc1O (centres undefined)
IC50 [1]: 9.1 nM | IC50 [2]: 61 nM
